Reference: ChEMBL document CHEMBL1154693, “Discovery of trans-4-[1-[[2,5-Dichloro-4-(1-methyl-3-indolylcarboxamido)phenyl]acetyl]-(4S)-methoxy-(2S)-pyrrolidinylmethoxy]cyclohexanecarboxylic acid: an orally active, selective very late antigen-4 antagonist” (J Med Chem, 2009)

Tests used:
[1] = Volume of distribution at steady state in Beagle dog at 0.5 mg/kg, iv; type: ADME, organism-based, Canis lupus familiaris; parameters: dose 0.5 mg/kg, route intravenous; conditions: in vivo, read-out: Vdss
Outline: (§1)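 Male beagle dogs (10-12 kg), fasted 18 h, three per group; cassette dosing 0.5 mg/kg in 0.5% MC with 3 equiv NaOH (po) or saline with 3 equiv NaOH (iv). Blood taken 0.08 (iv) or 0.25 (po) to 24 h, fed after 4 h; plasma assayed by LC/MS/MS, noncompartmental analysis.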

[2] = Half life in Beagle dog at 0.5 mg/kg, iv; type: ADME, organism-based, Canis lupus familiaris; parameters: dose 0.5 mg/kg, route intravenous; conditions: in vivo; outline: as §1
Mus musculus [3] = experiment: Toxicity in BALB/c AnNCrj mouse assessed as induction of hepatic injury at 50 mg/kg, iv for 2 days; type: organism-based; parameters: dose 50 mg/kg, route intravenous; conditions: in vivo, 48 h
Outline: (§2)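 Mice dosed iv at 50 mg/kg or orally at 25 or 200 (mg/kg)/day for 2 days, then assessed for liver injury.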

[4] = Oral bioavailability in Sprague-Dawley rat at 1 mg/kg, po; type: ADME, organism-based; conditions: in vivo
Outline: (§3)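 Male Sprague-Dawley rats (7 weeks), fasted 18 h, four per group. 1 mg/kg oral in 0.5% MC or iv in saline, each with 3 equiv NaOH. Plasma drawn at 0.08 (iv) or 0.25 (po), 0.5, 1, 2 and 6 h; LC/MS/MS quantitation, noncompartmental parameters.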

Integrin alpha-4/beta-1 [5] = biological target: T1, Integrin alpha-4/beta-1 (Homo sapiens, UniProt P05556+P13612); experiment: Inhibition of europium labeled human VCAM1/Fc chimera binding to human VLA-4 alpha-4-beta-1 expressed in Chinese hamster 4B4 cells by fluorimetric assay; type: cell-based
T1 sequence (P05556 whole entry): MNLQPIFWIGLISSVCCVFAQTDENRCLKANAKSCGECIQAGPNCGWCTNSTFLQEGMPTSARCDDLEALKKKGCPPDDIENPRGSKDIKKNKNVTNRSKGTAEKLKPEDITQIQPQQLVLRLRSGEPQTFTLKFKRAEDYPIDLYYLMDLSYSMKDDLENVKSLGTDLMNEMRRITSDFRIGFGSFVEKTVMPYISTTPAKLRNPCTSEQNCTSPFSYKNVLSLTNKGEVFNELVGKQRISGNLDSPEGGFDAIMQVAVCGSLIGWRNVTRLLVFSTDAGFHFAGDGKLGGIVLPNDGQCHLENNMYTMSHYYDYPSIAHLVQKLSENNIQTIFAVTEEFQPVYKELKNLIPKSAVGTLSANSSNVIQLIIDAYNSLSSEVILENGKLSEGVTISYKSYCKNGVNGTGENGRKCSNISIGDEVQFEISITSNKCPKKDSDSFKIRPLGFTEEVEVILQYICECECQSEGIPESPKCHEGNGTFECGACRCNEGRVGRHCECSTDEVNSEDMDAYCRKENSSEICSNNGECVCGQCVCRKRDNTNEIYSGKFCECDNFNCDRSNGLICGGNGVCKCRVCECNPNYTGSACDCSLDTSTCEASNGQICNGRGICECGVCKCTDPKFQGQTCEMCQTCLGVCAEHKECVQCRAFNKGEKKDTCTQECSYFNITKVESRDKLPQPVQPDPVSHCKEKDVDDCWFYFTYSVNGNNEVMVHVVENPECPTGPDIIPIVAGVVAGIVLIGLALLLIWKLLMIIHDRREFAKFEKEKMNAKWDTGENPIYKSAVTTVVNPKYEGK
T1 sequence (P13612 whole entry): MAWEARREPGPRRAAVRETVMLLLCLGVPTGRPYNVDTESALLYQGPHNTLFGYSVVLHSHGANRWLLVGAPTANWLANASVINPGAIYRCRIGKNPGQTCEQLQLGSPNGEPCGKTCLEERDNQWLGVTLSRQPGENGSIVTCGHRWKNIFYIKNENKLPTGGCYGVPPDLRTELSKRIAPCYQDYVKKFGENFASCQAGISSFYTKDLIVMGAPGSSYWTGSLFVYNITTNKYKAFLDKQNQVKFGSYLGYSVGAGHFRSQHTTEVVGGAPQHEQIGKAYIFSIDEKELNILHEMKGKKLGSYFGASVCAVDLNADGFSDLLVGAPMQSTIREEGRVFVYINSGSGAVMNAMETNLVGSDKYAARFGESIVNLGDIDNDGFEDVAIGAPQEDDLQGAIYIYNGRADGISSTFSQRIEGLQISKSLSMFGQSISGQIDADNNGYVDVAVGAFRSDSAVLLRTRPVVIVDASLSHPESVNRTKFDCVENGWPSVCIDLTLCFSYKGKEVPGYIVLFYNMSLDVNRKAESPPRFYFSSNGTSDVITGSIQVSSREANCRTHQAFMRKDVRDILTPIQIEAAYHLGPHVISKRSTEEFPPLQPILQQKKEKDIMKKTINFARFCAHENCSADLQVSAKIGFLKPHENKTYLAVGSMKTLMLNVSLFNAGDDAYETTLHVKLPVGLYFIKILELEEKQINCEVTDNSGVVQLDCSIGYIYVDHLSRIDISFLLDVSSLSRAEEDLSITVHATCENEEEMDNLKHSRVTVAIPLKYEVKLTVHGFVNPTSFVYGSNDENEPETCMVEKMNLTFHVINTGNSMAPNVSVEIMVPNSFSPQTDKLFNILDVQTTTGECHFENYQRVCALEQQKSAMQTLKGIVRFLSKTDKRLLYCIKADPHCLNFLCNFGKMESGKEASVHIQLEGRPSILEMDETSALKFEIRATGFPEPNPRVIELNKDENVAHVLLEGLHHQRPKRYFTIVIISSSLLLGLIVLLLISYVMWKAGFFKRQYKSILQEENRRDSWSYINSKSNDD

[6] = Clearance in Beagle dog at 0.5 mg/kg, iv; type: ADME, organism-based, Canis lupus familiaris; parameters: dose 0.5 mg/kg, route intravenous; conditions: in vivo; outline: as §1
[7] = AUC in Sprague-Dawley rat at 1 mg/kg, po; type: ADME, organism-based; parameters: dose 1 mg/kg, route oral; conditions: plasma; outline: as §3
[8] = biological target: Intercellular adhesion molecule (ICAM-1), Integrin alpha-L/beta-2 (Homo sapiens) (UniProt P20701+P05362+P05107); experiment: Inhibition of europium labeled human ICAM1 binding to human integrin alphaLbeta2 receptor at 162 uM by protein/protein binding assay; type: protein-complex assay
Outline: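 Membrane-bound human LFA-1 immobilized at 1 μg/mL overnight at 4 °C, then blocked with BSA. Compound added with 2 nM Eu-labeled human ICAM-1 D1D5-IgG in 5% DMSO and bound for 2 h at room temperature; plates washed and Eu fluorescence read by time-resolved fluorometry.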

[9] = AUC in Sprague-Dawley rat at 1 mg/kg, iv; type: ADME, organism-based; parameters: dose 1 mg/kg, route intravenous; conditions: plasma; outline: as §3
[10] = AUC in Beagle dog at 0.5 mg/kg, iv; type: ADME, organism-based, Canis lupus familiaris; parameters: dose 0.5 mg/kg, route intravenous; conditions: plasma; outline: as §1
Mus musculus [11] = experiment: Antiinflammatory activity in Ascaris suum antigen-induced BALB/c AnNCrj mouse asthma model assessed as inhibition of eosinophil infiltration in BAL fluid at 5 mg.kg, po bid administered 15 mins before and 8, 24 and 32 hrs after antigen challenge measured 48 hrs after antigen challenge; type: functional
Outline: (§4)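 Female BALB/c AnNCrj mice given cyclophosphamide 150 mg/kg po (day 0), sensitized ip with Ascaris suum extract plus alum on days 2 and 14, challenged intratracheally day 22. Compound in 0.5% MC/0.03% Tween 80 po 15 min before and 8, 24, 32 h after challenge; BAL at 48 h, eosinophils from total count times Wright-stained differential.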

[12] = Clearance in Sprague-Dawley rat at 1 mg/kg, iv; type: ADME, organism-based; parameters: dose 1 mg/kg, route intravenous; conditions: in vivo; outline: as §3
[13] = biological target: Integrin alpha-IIb/beta-3 (Homo sapiens) (UniProt P05106+P08514); experiment: Inhibition of integrin alpha2bbeta3 receptor dependent platelet aggregation at 16 uM
Outline: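 Platelet-rich plasma prepared from citrated blood of two volunteers. Compound in DMSO preincubated with PRP for 2 min at 37 °C, then aggregation induced with collagen; aggregation rate followed for 10 min.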

Mus musculus [14] = experiment: Antiinflammatory activity in Ascaris suum antigen-induced BALB/c AnNCrj mouse asthma model assessed as reduction of acetylcholine chloride-induced bronchial hyperesponsiveness at 12.5 mg/kg, bid administered 15 mins before and 8, 24 and 32 hrs after antigen challenge measured 48 hrs after antigen challenge; type: functional; parameters: scale not given: the % may be the effect or the level left
Outline: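 Sensitized/challenged BALB/c AnNCrj mice (Ascaris suum, as in the eosinophil model) dosed po in 0.5% MC/0.03% Tween 80 at 15 min before and 8, 24, 32 h after challenge. At 48 h, pentobarbital-anesthetized, tracheotomized, ventilated mice given ACh injection; lung resistance increase measured.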

[15] = AUC in cynomolgus monkey at 0.5 mg/kg, iv; type: ADME, organism-based, Macaca fascicularis; parameters: dose 0.5 mg/kg, route intravenous; conditions: plasma
Outline: (§5)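 Female cynomolgus monkeys (3.5-4 kg), fasted 18 h, three per group. Dose 0.5 mg/kg, oral as suspension in 0.5% MC or iv in saline with 3 equiv NaOH. Blood sampled from 0.08 (iv) or 0.25 (po) up to 24 h, food after 4 h; plasma LC/MS/MS, noncompartmental analysis.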

[16] = Half life in Sprague-Dawley rat at 1 mg/kg, iv; type: ADME, organism-based; parameters: dose 1 mg/kg, route intravenous; conditions: in vivo; outline: as §3
[17] = Volume of distribution at steady state in Sprague-Dawley rat at 1 mg/kg, iv; type: ADME, organism-based; parameters: dose 1 mg/kg, route intravenous; conditions: in vivo, read-out: Vdss; outline: as §3
[18] = Half life in Sprague-Dawley rat at 1 mg/kg, po; type: ADME, organism-based; parameters: dose 1 mg/kg, route oral; conditions: in vivo; outline: as §3
[19] = Clearance in cynomolgus monkey at 0.5 mg/kg, iv; type: ADME, organism-based, Macaca fascicularis; parameters: dose 0.5 mg/kg, route intravenous; conditions: in vivo; outline: as §5
[20] = AUC in cynomolgus monkey at 0.5 mg/kg, po; type: ADME, organism-based, Macaca fascicularis; parameters: dose 0.5 mg/kg, route oral; conditions: plasma; outline: as §5
Mus musculus [21] = experiment: Antiinflammatory activity in Ascaris suum antigen-induced BALB/c AnNCrj mouse asthma model assessed as inhibition of eosinophil infiltration in BAL fluid orally administered twice daily 15 mins before and 8, 24 and 32 hrs after antigen challenge measured 48 hrs after antigen challenge; type: functional, organism-based; outline: as §4
[22] = Half life in Beagle dog at 0.5 mg/kg, po; type: ADME, organism-based, Canis lupus familiaris; parameters: dose 0.5 mg/kg, route oral; conditions: in vivo; outline: as §1
[23] = Drug level in BALB/c mouse serum at 10 mg/kg, po after 15 mins; type: ADME, organism-based; parameters: dose 10 mg/kg, route oral; conditions: read-out: Drug uptake
Outline: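 Serum (final 0.01-10%) assayed in the VLA-4/VCAM-1 binding assay, and concentration estimated from a calibration curve of compound spiked into untreated mouse serum.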

[24] = Oral bioavailability in Beagle dog at 0.5 mg/kg, po; type: ADME, organism-based, Canis lupus familiaris; conditions: in vivo; outline: as §1
[25] = biological target: T2, Integrin alpha-4/beta-7 (Homo sapiens) (UniProt P13612+P26010); experiment: Inhibition of MAdCAM1 binding to integrin alpha4beta7 receptor in human RPMI8866 cells at 16 uM by cell/protein binding assay; type: cell-based
Outline: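 RPMI8866 human B cells (α4β7+, β1−) at 1.2 × 10⁶/well in HEPES buffer containing BSA, DTPA, Ca, Mg and Mn, mixed with compound (final 10 μg/mL to 1 ng/mL) and Eu-MAdCAM-1 (final 1 nM) for 1 h at room temperature. Free ligand removed by centrifugation and washing; time-resolved fluorescence measured.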

[26] = Oral bioavailability in cynomolgus monkey at 0.5 mg/kg, po; type: ADME, organism-based, Macaca fascicularis; conditions: in vivo; outline: as §5
[27] = Cmax in Beagle dog at 0.5 mg/kg, po; type: ADME, organism-based, Canis lupus familiaris; parameters: dose 0.5 mg/kg, route oral; conditions: in vivo; outline: as §1
[28] = Cmax in cynomolgus monkey at 0.5 mg/kg, po; type: ADME, organism-based, Macaca fascicularis; parameters: dose 0.5 mg/kg, route oral; conditions: in vivo; outline: as §5
[29] = Half life in cynomolgus monkey at 0.5 mg/kg, iv; type: ADME, organism-based, Macaca fascicularis; parameters: dose 0.5 mg/kg, route intravenous; conditions: in vivo; outline: as §5
[30] = Volume of distribution at steady state in cynomolgus monkey at 0.5 mg/kg, iv; type: ADME, organism-based, Macaca fascicularis; parameters: dose 0.5 mg/kg, route intravenous; conditions: in vivo, read-out: Vdss; outline: as §5
Cavia porcellus = experiment: Inhibition of acetylcholine chloride-induced bronchial hyperesponsiveness in ovalbumin challenged guinea pig asthma model administered orally 1 hr before and 2.5 hrs after antigen challenge; type: functional
Outline: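 Hartley guinea pigs (n = 8/group) sensitized with 1% OVA aerosol 10 min/day for 8 days, challenged a week later with 2% OVA aerosol 5 min; metyrapone iv and pyrilamine ip pretreatment. Oral doses 0.8, 2, 5 or 12.5 mg/kg at 1 h before and 2.5 h after challenge. At 22-27.5 h, stepwise ACh aerosol (0.0625-2 mg/mL); PC100ACh from sRaw.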

[31] = AUC in Beagle dog at 0.5 mg/kg, po; type: ADME, organism-based, Canis lupus familiaris; parameters: dose 0.5 mg/kg, route oral; conditions: plasma; outline: as §1
[32] = Cmax in Sprague-Dawley rat at 1 mg/kg, po; type: ADME, organism-based; parameters: dose 1 mg/kg, route oral; conditions: in vivo; outline: as §3
Mus musculus [33] = experiment: Toxicity in BALB/c AnNCrj mouse assessed as induction of hepatic injury at 200 mg/kg, po for 2 days; type: organism-based; parameters: dose 200 mg/kg, route oral; conditions: in vivo, 48 h; outline: as §2
Integrin alpha-4/beta-1 [34] = biological target: T1, Integrin alpha-4/beta-1; experiment: Inhibition of europium labeled human VCAM1/Fc chimera binding to human VLA-4 alpha-4-beta-1 expressed in Chinese hamster 4B4 cells in presence of 3% HSA by fluorimetric assay; type: cell-based
Outline: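 CHO-K1 4B4 cells transfected with human α4 and β1, plated at 3 × 10⁵ cells/mL and cultured 2 days, washed with HEPES pH 7.5 buffer containing Ca, Mg, Mn. Compound plus Eu-labeled human VCAM-1/Fc (final 1 nM), with or without human serum albumin, 60 min at room temperature; washed, Eu time-resolved fluorescence read; duplicates.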

[35] = Half life in cynomolgus monkey at 0.5 mg/kg, po; type: ADME, organism-based, Macaca fascicularis; parameters: dose 0.5 mg/kg, route oral; conditions: in vivo; outline: as §5
[36] = Protein binding in plasma
[37] = Volume of distribution at steady state in Sprague-Dawley rat at 10 mg/kg, iv; type: ADME, organism-based; parameters: dose 10 mg/kg, route intravenous; conditions: in vivo, read-out: Vdss
[38] = Oral bioavailability in rat; conditions: in vivo
[39] = Half life in Sprague-Dawley rat at 10 mg/kg, iv; type: ADME, organism-based; parameters: dose 10 mg/kg, route intravenous; conditions: in vivo
[40] = biological target: T2, Integrin alpha-4/beta-7 (Homo sapiens); conditions: at 4 µg/mL
[41] = Clearance in Sprague-Dawley rat at 10 mg/kg, iv; type: ADME, organism-based; parameters: dose 10 mg/kg, route intravenous; conditions: in vivo
in vivo = conditions: rat, plasma

## CO[C@H]1C[C@@H](CO[C@H]2CC[C@H](C(=O)O)CC2)N(C(=O)Cc2cc(Cl)c(NC(=O)c3cn(C)c4ccccc34)cc2Cl)C1
[1]
  Vd: 0.164 L/kg
[2]
  half-life: 2.1 h
Mus musculus [3]
  Activity: Non-toxic
[4]
  bioavailability: > 100%
Integrin alpha-4/beta-1 [5]
  IC50: 5.4 nM
[6]
  clearance: 1.7 mL/min/kg
[7]
  AUC: 975 ng·h/mL
[8]
  inhibition: 9%
[9]
  AUC: 865 ng·h/mL
[10]
  AUC: 6710 ng·h/mL
Mus musculus [11]
  inhibition (INH): 53%
[12]
  clearance: 19.3 mL/min/kg
[13]
  inhibition: 10%
Mus musculus [14]
  Activity: 83%
[15]
  AUC: 5140 ng·h/mL
[16]
  half-life: 1 h
[17]
  Vd: 1.22 L/kg
[18]
  half-life: 1.5 h
[19]
  clearance: 1.8 mL/min/kg
[20]
  AUC: 3480 ng·h/mL
Mus musculus [21]
  Activity: Dose-dependent effect
[22]
  half-life: 2 h
[23]
  concentration at 0.25 h: 6150 ng/mL
[24]
  bioavailability: 91%
[25]
  inhibition: 41%
[26]
  bioavailability: 68%
[27]
  Cmax: 1590 ng/mL
[28]
  Cmax: 431 ng/mL
[29]
  half-life: 6.3 h
[30]
  Vd: 0.223 L/kg
Cavia porcellus
  Activity: Dose-dependent effect
Cavia porcellus; po, read-out: ID50 (the source's name)
  ED50: 3 mg/kg
[31]
  AUC: 6090 ng·h/mL
[32]
  Cmax: 385 ng/mL
Mus musculus [33]
  Activity: Non-toxic
Integrin alpha-4/beta-1 [34]
  IC50: 93 nM
[35]
  half-life: 5.5 h

## Cc1ccccc1Nc1nc2ccc(CC(=O)N3C[C@@H](F)C[C@H]3CO[C@H]3CC[C@H](C(=O)O)CC3)cc2o1
[36]
  fraction unbound: 0.03
Integrin alpha-4/beta-1 [5]
  IC50: 2.8 nM
[37]
  Vd: 0.317 L/kg
[38]
  bioavailability: 24%
[39]
  half-life: 0.8 h
[40]
  inhibition: 46%
[41]
  clearance: 12.2 mL/min/kg
[23]
  concentration at 0.25 h: 373 ng/mL
In vivo
  clearance: 12.2 mL/min/kg
Integrin alpha-4/beta-1 [34]
  IC50: 45 nM
